Experimental data taken from PubChem BioAssay.
Inconclusive results are not listed.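 The calls were made as follows, unless noted: active = cell viability at or below a set limit in both duplicate runs, the limit being the all-compound median minus 4 SD (cut at about 23% in these data, passing the limit was not always enough); inconclusive = no clear call, values can overlap the other calls; inactive = the rest.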

Assays:
[1] = S. cerevisiae growth inhibition in permissive medium (OD615), pilot counter-assay for S. cerevisiae lifespan shortening project, permissive growth control (AID 705;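 active = growth inhibition above 25% in both replicates, a cutoff set 3 SD above the mean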); details: OD615, 24 h, at 10 µM, stronger effect = higher value
How it was run: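 System – S. cerevisiae with engineered DeaD lifespan system · Buffer or medium – SC raffinose/galactose permissive medium · Schedule – cells pre-grown 4 h, then 24 h compound exposure, 30 °C humidified · Technique – culture turbidity as optical density at 615 nm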

[2] = S. cerevisiae growth inhibition in restrictive medium, OD615, pilot screen, restrictive growth control, yeast lifespan reduction project (AID 706;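 active = growth inhibition above a set limit, 3 SD over mean compound inhibition, in both replicates, cut at about 43% in these data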;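 also: modified DeaD lifespan yeast strain shifted to restrictive glucose medium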); details: OD615, 48 h, at 10 µM, stronger effect = higher value
How it was run: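 Material: engineered S. cerevisiae DeaD strain / Medium: glucose-based CSMM-D restrictive medium / Compound: single dose of 10 µM compound final, 0.25% DMSO / Timing: 4 h pre-incubation, 48 h exposure at 30 °C / Technique: OD615 absorbance reading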

[3] = doxorubicin toxicity protection in MRP-1 cells – H69AR cells, CellTiter-Glo, duplicate, MRP-1 activator project, pilot screen (AID 807;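 active = viability increase at or above a cutoff of the median across tested compounds plus 3 SD, cut at about 8.5% in these data, passing the limit was not always enough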;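 also: compound pretreatment 18-22 h then 72 h combined with doxorubicin; 0% = doxorubicin alone and 100% = vehicle without doxorubicin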); details: H69AR viability with doxorubicin, CellTiter-Glo luminescence; at 10 µM; stronger effect = higher value
[4] = viability of HCT116 without oncogenic beta-catenin – human colon tumor cells, pilot screen (AID 823); details: HCT116 beta-catenin knockout viability, CellTiter-Glo, 60 h; at 10 µM; stronger effect = lower value;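 also: 0% = wells killed by 20 µM Hyamine and 100% = untreated DMSO cell wells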
[5] = viability of PTEN-null HCT116 cells – cell-based, HCT116 clonal line, CellTiter-Glo, pilot screen (AID 824;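 active = viability at or below 27.92% in each of two runs, the all-compound median minus 4 SD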;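 also: 0% = 20 µM Hyamine control and 100% = vehicle cell control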); details: HCT116 PTEN-deleted viability, 60 h, at 10 µM, stronger effect = lower value
[6] = RAM pathway blockade in budding yeast – dse1pr::URA3 reporter, 5-FOA selection, pilot screen (AID 869;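 active = inhibition over a set limit, the all-compound mean plus 3 SD, in both replicate runs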;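 also: 0% = DMSO wells with no growth and 100% = 10 µM 1-NA-PP1 with full growth; RAM network block rescues cells from 5-FOA so hits raise OD615 growth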); details: S. cerevisiae dse1pr::URA3 5-FOA growth, OD615, 2 d; at 10 µM; stronger effect = higher value; strain carries analog-sensitive mutant Cbk1 kinase
[7] = RAM signaling pathway blockade in yeast – S. cerevisiae, Pdr1DBD-CYC8 efflux-inhibited sensitized strain, primary screen (AID 1298;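 active = RAM network inhibition above 8.4% in each of two replicates, 3 SD over the compound average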;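 also: 0% = DMSO untreated cells without growth and 100% = 10 µM 1-NA-PP1 full growth; higher means more yeast growth rescued from 5-FOA killing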); details: S. cerevisiae cbk1-as DSE1-URA3 strain, 5-FOA growth OD615, 2 d; at 50 µM; stronger effect = higher value

O=C(CCCOc1ccccc1)Nc1ccc2c(c1)OCCO2
inactive: growth inhibition [1] 1.88% | growth inhibition [2] 7.45% | viability increase [3] -4.17% | viability [4] 102% | viability [5] 102% | inhibition [6] 1.16% | RAM network inhibition [7] 3.58%

CCOC(=O)C(C)c1nn(C)c(=O)c2ccccc12 (stereo unspecified)
inactive: growth inhibition [1] -3.15% | growth inhibition [2] -5.69% | viability increase [3] -2.34% | viability [4] 97.4% | viability [5] 92.7% | inhibition [6] 1.42% | RAM network inhibition [7] 1.72%

CCOC(=O)C1CCN(C(=O)C2CCN(S(=O)(=O)c3cccc4cccnc34)CC2)CC1
inactive: growth inhibition [1] 4.06% | growth inhibition [2] 3.42% | viability increase [3] -1.75% | viability [4] 102% | viability [5] 97.6% | inhibition [6] 0.585% | RAM network inhibition [7] 1.1%

Cc1onc(-c2ccccc2)c1C(=O)Nc1sc2c(c1C#N)CCC2
inactive: growth inhibition [1] 3.88% | growth inhibition [2] 4.25% | viability increase [3] -4.93% | viability [4] 59.7% | viability [5] 54.3% | inhibition [6] 1.58% | RAM network inhibition [7] 0.09%

Cc1ccc(CCN2C(=O)CCC2(C)C(=O)NC2CCCC2)cc1 (stereo unspecified)
inactive: growth inhibition [1] -7.04% | growth inhibition [2] -1.27% | viability increase [3] -4.22% | viability [4] 97.5% | viability [5] 100% | inhibition [6] 1.19% | RAM network inhibition [7] 5.93%

COc1cccc(-c2nc(CS(=O)(=O)CC(=O)NCc3ccccc3OC)c(C)o2)c1
inactive: growth inhibition [1] 5.72% | growth inhibition [2] 2.59% | viability increase [3] -1.62% | viability [4] 95.9% | viability [5] 89.1% | inhibition [6] 1.55% | RAM network inhibition [7] 3.2%

CC1=C(C(=O)N(C)C)C(c2cccc(Cl)c2)NC(=O)N1 (stereo unspecified)
inactive: growth inhibition [1] -2.44% | growth inhibition [2] -14.6% | viability increase [3] 0.18% | viability [4] 99.1% | viability [5] 94.9% | inhibition [6] 2.12% | RAM network inhibition [7] 2.17%

COc1cc(OC)c(Nc2cc(C)nc3nc(C)nn23)cc1Cl
inactive: growth inhibition [1] 4.72% | growth inhibition [2] -1.03% | viability increase [3] -1.47% | viability [4] 106% | viability [5] 104% | inhibition [6] 3.52% | RAM network inhibition [7] -0.72%

Cc1ccc2c(c1)NCC(C(=O)NCc1ccccc1)O2 (stereo unspecified)
inactive: growth inhibition [1] -10.4% | growth inhibition [2] 2.51% | viability increase [3] 0.49% | viability [4] 103% | viability [5] 88.6% | inhibition [6] 1.46% | RAM network inhibition [7] 0.25%

CCN1CCN(C(=O)c2cc3c(s2)-c2ccccc2S(=O)(=O)C3)CC1
inactive: growth inhibition [1] -4.69% | growth inhibition [2] -9.1% | viability increase [3] -2.15% | viability [4] 99.6% | viability [5] 92.5% | inhibition [6] 2.36% | RAM network inhibition [7] 0.72%

CC1CCCCN1CCCNC(=O)C1CCN(c2nc3ccccc3o2)CC1 (stereo unspecified)
inactive: growth inhibition [1] -2.48% | growth inhibition [2] -4.11% | viability increase [3] -0.83% | viability [4] 99.9% | viability [5] 97.8% | inhibition [6] 0.5% | RAM network inhibition [7] 3.1%

O=C(NCCCn1ccnc1)c1cc(C2CC2)on1
inactive: growth inhibition [1] -14.9% | growth inhibition [2] -11.1% | viability increase [3] 0.19% | viability [4] 105% | viability [5] 103% | inhibition [6] 1.95% | RAM network inhibition [7] 6.12%

O=C1c2oc3ccccc3c(=O)c2C(c2cccc(O)c2)N1CCCN1CCOCC1 (stereo unspecified)
inactive: growth inhibition [1] -8.79% | growth inhibition [2] -7.73% | viability increase [3] -0.83% | viability [4] 102% | viability [5] 102% | inhibition [6] 0.37% | RAM network inhibition [7] 2.79%

C=CC(C)Sc1nc2c(c(=O)n(C)c(=O)n2C)n1Cc1ccccc1Cl (stereo unspecified)
inactive: growth inhibition [1] -3.12% | growth inhibition [2] -2.02% | viability increase [3] -3.37% | viability [4] 100% | viability [5] 99.3% | inhibition [6] 0.785% | RAM network inhibition [7] 5.22%

Cc1ccc(Cn2nnc3c(=O)n(Cc4ccccc4C)cnc32)cc1
inactive: growth inhibition [1] 1.6% | growth inhibition [2] -5.54% | viability increase [3] -2.98% | viability [4] 92.7% | viability [5] 82.3% | inhibition [6] 1.68% | RAM network inhibition [7] 8.59%

Cc1c(C(=O)NCc2ccc3c(c2)OCO3)sc2nc(-c3ccccc3)cn12
inactive: growth inhibition [1] 5.98% | growth inhibition [2] -4.12% | viability increase [3] -0.35% | viability [4] 111% | viability [5] 103% | inhibition [6] 3.05% | RAM network inhibition [7] 6.39%

COc1cccc(-n2nnc3c(=O)n(CC(=O)NCC4CCCO4)cnc32)c1 (stereo unspecified)
inactive: growth inhibition [1] 2.81% | growth inhibition [2] -2.83% | viability increase [3] 0.22% | viability [4] 101% | viability [5] 93.7% | inhibition [6] -0.415% | RAM network inhibition [7] 5.27%

Cc1cccn2cc(-c3ccc(F)cc3)nc12
inactive: growth inhibition [1] 1.97% | growth inhibition [2] 15.1% | viability increase [3] -4.81% | viability [4] 87.2% | viability [5] 82.9% | inhibition [6] 1.56% | RAM network inhibition [7] -1.54%
